Shown are actives, neighbours in structure and some others; about 2% of the full set was active somewhere.
TRAIL sens C8 = sensitizes caspase-8 expressing cells to TRAIL | NB7+C8 cells + TRAIL, ATPlite viability luminescence | inhibition (viability loss, TRAIL sensitization), % at 10 µM | 360,000 tested, 1% active;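 active = compounds causing at least 50% loss of cell viability in the single-dose screen, relative to plate controls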
PPC-1+TRAIL kill = PPC-1 cancer cell killing with TRAIL present; PPC-1 cells + TRAIL, ATPLite viability luminescence; cell killing (% activity), % at 4 µM or 5 µM; 220,000 tested, 0.41% active; AID 1443;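 active = cell killing above 50% in the first pass at 4 µM, then a duplicate retest at 5 µM averaging 50% or more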;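 also: plate controls were cells with TRAIL plus DMSO for no effect and medium-only wells lacking cells for full effect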
FLuc inhib CS = counter-screen for luciferase assay inhibitors: firefly luciferase inhibition. 200,000 tested, 1.5% active. P08659. AID 1006. inhibition, % at 10 µM. ATPLite firefly luciferase biochemical luminescence, 10 min;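 active = inhibition above about 50% when tested at 10 µM, limit read from the data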
Target sequence (P08659 whole entry, looked up): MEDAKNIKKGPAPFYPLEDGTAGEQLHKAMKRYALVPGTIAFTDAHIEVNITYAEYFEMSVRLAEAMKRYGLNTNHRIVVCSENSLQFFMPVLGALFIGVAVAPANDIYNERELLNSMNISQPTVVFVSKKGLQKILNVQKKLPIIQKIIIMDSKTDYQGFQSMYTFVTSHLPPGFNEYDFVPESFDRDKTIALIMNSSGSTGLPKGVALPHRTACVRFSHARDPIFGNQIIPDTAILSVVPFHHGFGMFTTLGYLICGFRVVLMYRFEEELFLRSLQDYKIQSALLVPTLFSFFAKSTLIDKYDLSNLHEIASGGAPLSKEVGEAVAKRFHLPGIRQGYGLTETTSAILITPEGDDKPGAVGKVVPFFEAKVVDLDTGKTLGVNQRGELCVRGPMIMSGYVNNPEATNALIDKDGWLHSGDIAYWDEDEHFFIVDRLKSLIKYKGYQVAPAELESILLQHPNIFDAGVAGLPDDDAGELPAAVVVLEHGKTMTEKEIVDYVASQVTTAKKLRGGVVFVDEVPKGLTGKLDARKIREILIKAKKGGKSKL
HSP90 refold inh = inhibitors of HSP90 luciferase refolding in rabbit reticulocyte lysate | AID 1789 | luciferase refolding luminescence, 3 h | inhibition, % at 5.6 µM | 290,000 tested, 0.91% active;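 active = inhibition above the screen-wide mean plus 3 SD, computed separately per campaign, cut at about 16% in these data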;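 also: 0% = DMSO wells and 100% = 60 µM geldanamycin wells; inhibitors lower the luminescence because luciferase stays unfolded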
FLuc act counter = firefly luciferase counter-screen for stimulation assays; AID 1027; P08659; activation factor at 10 µM; 200,000 tested, under 10 active; ATPlite luciferase biochemical, luminescence, 10 min; 0 = ATP-free wells, 1 = DMSO control;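 active = luciferase activation factor, scaled between plate controls, of at least 2 with compound at 10 µM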
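Material: luciferase plus luciferin reagent, cell-free. Medium: PBS buffer for ATP. Also added: ATP substrate, dispensed from a 10.24 µM working solution in PBS. Doses: test compounds dosed from 2 mM stocks in 100% DMSO. Incubation: 10 min post-reagent at room temperature. Technique: light output (luminescence). Read-out basis: luminescence gain marking luciferase activators.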
HSP90 inh confirm = confirmation of HSP90 inhibitors | shares compounds with HSP90 refold inh | rabbit reticulocyte lysate, luciferase refolding luminescence, 3 h | inhibition, % at 5.9 µM | 2,300 tested, 64% active; in the data active = inhibition above about 18%;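 also: 0% = vehicle wells and 100% = reference inhibitor wells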
luciferase ctr = firefly luciferase inhibition, HSP90 counter-screen | shares compounds with HSP90 refold inh | inhibition, % at 5.9 µM | 2,300 tested, 48% active | purified native firefly luciferase, luminescence;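 active = inhibition above the mean inhibition of all tested sample wells plus 3 SD, cut at about 10% in these data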;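 also: 0% = DMSO with luciferase and 100% = wells lacking luciferase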
Starred values were filed as active, the others as inactive; · = not tested or not shown.

SMILES	TRAIL sens C8	PPC-1+TRAIL kill	FLuc inhib CS	HSP90 refold inh	FLuc act counter	HSP90 inh confirm	luciferase ctr
COc1ccc(N(C(C)C(=O)NN=C2CCCCCCC2)S(C)(=O)=O)cc1 (stereo unspecified)	7	8	-7	0	1.1	·	·
COc1ccc(N2CCC(CNS(=O)(=O)c3cccc(C(F)(F)F)c3)C2)cc1 (stereo unspecified)	-16	-6	-2	59*	1	2	-1
CCOc1ccccc1NC(=O)NNC(=O)COc1cccc(C)c1C	-9	·	·	-1	·	·	·
O=C(CN1C(=O)c2cccnc2Oc2ccc(Cl)cc21)N1CCCC1	6	·	·	-2	·	·	·
Oc1cccc(C=Nc2cccc3ccccc23)c1O	29	·	·	23*	·	3	-4
O=C(NCCN1CCOCC1)c1ccc2c(c1)N(Cc1cccc(F)c1)C(=O)c1ccccc1S2	5	3	-8	20*	1.1	-4	-8
c1ccc(-c2cn3nc(-c4ccccc4)sc3n2)cc1	85*	·	·	·	·	·	·
Cc1oc(-c2nc3ccccc3n2C)cc1C(=O)c1ccccc1	80*	19	90*	17*	0.1	57*	46*
O=C(O)CSc1ccn(Cc2ccccc2)c1	-13	·	·	·	·	·	·
CCCCC#Cc1ccc2c(c1)COc1c3ccccc3nn1-2	11	12	·	·	·	·	·
Cc1ccc(-c2csc(NC(=O)CN3CC(C)OC(C)C3)n2)cc1 (stereo unspecified)	2	·	·	-5	·	·	·
Cc1ccc(NC(=O)c2ccccc2N2C(=O)C3C4C=CC(C5CC45)C3C2=O)cc1C (stereo unspecified)	-15	·	·	5	·	·	·
CCCCOc1cccc2c(=O)n(CC(=O)Nc3ccc4c(c3)OCCO4)ccc12	-7	·	·	·	·	·	·
N#CCCCN1C(=O)C(=C(C#N)C#N)c2ccccc21	-2	-10	-4	4	1	·	·
O=C(c1ccccc1)N1CCN(Cc2ccccc2)CC1	-10	0	-9	-1	1.1	·	·
Cc1c(O)ccc(C(=O)CN2CCN(Cc3ccc4c(c3)OCO4)CC2)c1O	2	4	0	84*	1	-7	-11
Cc1ccc(C(=O)NCCN(C)C)c(C)c1	3	-2	-3	-1	1	·	·
CCOc1cc(C2NN=C(c3ccc(C)cc3)S2)ccc1O (stereo unspecified)	39	18	21	-6	0.8	·	·
Cc1ccc2c(c1)COc1c3ccc(C(=O)O)cc3nn1-2	34	·	·	96*	·	94*	79*
COc1cccc(N=c2oc3ccccc3cc2-c2nc3ccccc3[nH]2)c1	38	44	25	24*	0.7	-2	-13
CCN(CC)S(=O)(=O)c1ccc(C)c(NC(=O)CN2CCN(Cc3ccccc3)CC2)c1	-7	8	·	29*	·	5	-1
COc1ccc(NC(=S)NNC(=O)Cn2nc([N+](=O)[O-])cc2C)cc1	-14	-3	2	41*	1	4	1
CC(C)CN1CCNC(=O)C1CC(=O)NCCCN1CCCc2ccccc21 (stereo unspecified)	3	6	-4	1	1	·	·
Cn1c(N)c(C(=O)COC(=O)CC(NC(=O)c2ccccc2Cl)c2ccccc2)c(=O)n(C)c1=O (stereo unspecified)	1	25	-5	2	1.1	·	·
Cc1cnc(C(=O)Nc2ccc3c(c2)CCC3)cn1	13	19	48	17*	0.5	27*	18*
SMILES	TRAIL sens C8	PPC-1+TRAIL kill	FLuc inhib CS	HSP90 refold inh	FLuc act counter	HSP90 inh confirm	luciferase ctr
Cc1cccc(-c2noc(C3CCCCC3)n2)c1	-11	-2	30	65*	0.7	6	-12
Cn1c(=O)n(-c2ccc(Cl)cc2)c(=O)c2c3c(sc21)COC(C)(C)C3	5	-4	-7	41*	1.1	-3	-5
O=c1oc(-c2cccs2)nc2sc3c(c12)CCCC3	-4	-9	35	0	0.7	·	·
O=C(O)c1cc2c(cc1NC(=O)C1CCCC1)OCCO2	1	·	·	·	·	·	·
COc1cccc(Cn2c(NCc3ccccn3)nc3c2c(=O)n(C)c(=O)n3C)c1	·	·	·	-1	·	·	·
COC(=O)N1C(=O)[C@](c2ccccc2)(C(C)C)N1C(=O)OC	-9	·	·	31*	·	3	-2
CCOC(=O)CN1C(=O)S/C(=C/C=C/c2ccc(N(C)C)cc2)C1=O	44	13	9	39*	0.9	-5	-25

From PubChem
